A short description of test [1]: inhibitors of TNFa-induced NFkB p65 translocation, primary screen, imaging, HUVEC, MLSMR starter and 10KST1 sets (AID 438;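 active = inhibition above 20% together with a positive visual image hit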;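 note: compound added about 3h40 before a 20 min TNFalpha stimulation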;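 for inhibition: signal is the nuclear over cytoplasmic p65 intensity ratio per well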). Conditions: HUVEC TNFa-induced p65 nuclear translocation; cell count: measured here: nuclei count (cytotoxicity indicator), at 2.08 µM; inhibition: at 2 µM, stronger effect = higher value, 0% TNFa-plus-vehicle, 100% no-TNFa wells.
A short description of test [2]: inhibitors of mutant huntingtin aggregation, primary screen, imaging, exon1htt(103Q)mCFP cells, high-content imaging (AID 483;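 active = visual image review flags a hit and inhibition of aggregation exceeds 20%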;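 note: compound exposure lasted 3 days before fixation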;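 for nuclei count: percent of the per-plate median nuclei count of sample wells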). The settings on record: exon1htt(103Q)mCFP cell line, aggregate imaging, at 2 µM; inhibition of aggregation: stronger effect = higher value; nuclei count: measured here: cell count, toxicity.
Test [3] can be described thus: inhibitors of E-selectin induction by TNFa, primary screen, imaging, HUVEC, immunofluorescence, MLSMR starter and 10KST1 sets (AID 487;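 active = visually confirmed hit in the image check and inhibition above 20%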;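 for inhibition: signal is fraction of cell area covered by stained E-selectin grains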;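 for nuclei count: 100% = median nuclei count of all wells on the same plate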). The settings on record: HUVEC TNFalpha-induced E-selectin immunofluorescence imaging, at 2 µM; inhibition: stronger effect = higher value; nuclei count: measured here: cell number, toxicity.
The target of test [4] is Voltage-gated potassium channel subunit beta-2 (Rattus norvegicus) (UniProt P62483). As to the kind of experiment: KvBeta enzyme negative modulators, primary screen, biochemical, NADPH fluorescence (AID 622;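 active = fluorescence slope higher than the sample average by over 3 SD, cut at about -0.22 in these data, passing the limit was not always enough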;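 note: slope of raw intensity against log time taken from 70 to 1610 s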). The settings on record: recombinant KvBeta, 4-cyanobenzaldehyde reduction, at 10 µM, stronger effect = higher value.
Chain of Voltage-gated potassium channel subunit beta-2 (Rattus norvegicus) (P62483 whole entry, looked up): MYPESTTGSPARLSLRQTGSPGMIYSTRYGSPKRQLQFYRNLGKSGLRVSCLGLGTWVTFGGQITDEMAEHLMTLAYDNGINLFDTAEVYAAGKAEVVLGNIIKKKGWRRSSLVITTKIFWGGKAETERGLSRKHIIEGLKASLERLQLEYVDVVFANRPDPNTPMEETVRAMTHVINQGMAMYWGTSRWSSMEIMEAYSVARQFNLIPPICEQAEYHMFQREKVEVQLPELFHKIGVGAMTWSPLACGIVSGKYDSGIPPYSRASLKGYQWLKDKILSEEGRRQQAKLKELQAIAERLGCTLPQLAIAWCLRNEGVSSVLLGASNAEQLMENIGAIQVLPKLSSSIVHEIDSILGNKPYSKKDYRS
Test [5] shares this target. The test can be described thus: KvBeta positive modulators, primary screen, biochemical, NADPH fluorescence (AID 623;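 active = NADPH fluorescence slope more negative than the mean of all samples by about 3 SD, 99.7% confidence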;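 note: fluorescence intensity change per second fitted from 20 to 320 s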). Conditions: Recombinant KvBeta, NADPH fluorescence decrease slope, 10 min; at 10 µM; stronger effect = lower value.
Test [6] addresses Alpha-2C adrenergic receptor (Homo sapiens) (UniProt P18825). As to the kind of experiment: modulators of alpha2C/GIRK thallium flux, primary screen, cell-based, HEK293 alpha2C/GIRK1/2 (AID 624;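 active = fluorescence slope after compound addition differing from the mean of all screened samples at 99.7% confidence, in either direction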;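 note: slope of fluorescence ratio to pre-addition baseline per second over 15 to 24 s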). Conditions: thallium flux BTC fluorescence, at 10 µM, actives lie on both sides.
A short description of test [7]: inhibitors of larval lipid processing in zebrafish, primary screen, whole organism, PED6 fluorescence, gall bladder and intestine (AID 686;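 active = a full or partial loss of lipid-probe fluorescence in the fish gall bladder, intestine or both, judged by eye; inactive = no fluorescence loss, or compound toxic to the fish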;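 note: larvae 5 to 7 days old with five fish per well; signal comes from phospholipase A2 cleavage of quenched PED6 carried via bile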). The settings on record: Zebrafish larvae PED6 lipid processing, fluorescence scoring; screened at 20 µM (by protocol). In outline: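 Incubation: overnight exposure of larvae to compound plus PED6 / Test system: live zebrafish larvae aged 5-7 days, whole organism / Amount: 5 larvae per well / Read-out basis: visual per-well fluorescence inhibition score / Signal: visual fluorescence microscopy scoring of gall bladder, gut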

A short description of test [8]: inhibitors of Sendai virus-induced IRF3 signaling, primary screen, TLR/RLR signaling modifier project, cell-based, Sendai virus stimulus, luciferase, 10K MLSCN set (AID 602276;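 active = inhibition at or above 50% at 10 µM; inactive = inhibition below 50%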;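 note: firefly luciferase from ISG56 promoter only with Renilla not read in this screen; 0% = Sendai virus plus DMSO and 100% = medium plus DMSO without virus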). Conditions: HEK293 RL24 IRF3 luciferase reporter, at 10 µM, stronger effect = higher value.
A short description of test [9]: inhibitors of poly I:C-induced TLR3 signaling, primary screen, cell-based, poly I:C stimulus, luciferase, 10K MLSCN set (AID 602277). Conditions: HEK293-TLR3 RL24 IRF3 luciferase reporter, at 10 µM, stronger effect = higher value. On the technique in general: In a reporter assay the amount or activity of a reporter protein is the signal.

This note sets out measurements from PubChem BioAssay.

As usually defined, the inhibition is the drop in the measured response relative to a control, in per cent.

The source made the active and inactive calls.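 Rule for the calls, unless noted: active = inhibition of the reporter signal at or above 50%; inactive = inhibition below 50%.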

Chain of Alpha-2C adrenergic receptor (Homo sapiens) (P18825 whole entry, looked up): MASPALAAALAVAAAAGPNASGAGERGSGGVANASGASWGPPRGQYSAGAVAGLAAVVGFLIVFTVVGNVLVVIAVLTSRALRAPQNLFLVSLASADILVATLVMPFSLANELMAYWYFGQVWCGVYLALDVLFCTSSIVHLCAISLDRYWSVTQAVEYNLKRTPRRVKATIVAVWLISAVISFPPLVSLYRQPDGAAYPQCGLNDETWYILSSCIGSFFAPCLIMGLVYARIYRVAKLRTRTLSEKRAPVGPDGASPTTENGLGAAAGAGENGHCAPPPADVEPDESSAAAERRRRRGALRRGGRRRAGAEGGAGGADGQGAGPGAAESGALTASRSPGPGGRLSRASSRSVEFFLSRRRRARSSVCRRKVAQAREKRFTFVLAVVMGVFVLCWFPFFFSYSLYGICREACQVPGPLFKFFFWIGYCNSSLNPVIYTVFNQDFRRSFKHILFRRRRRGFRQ

Turning to `Cc1ccc(NC(=O)c2ccco2)c(NC(=O)CN2C(=O)c3ccccc3C2=O)c1`, the cell count in test [1] was 402. For the same molecule, the inhibition in test [1] was -7.3% (inactive); in test [3], -162% (inactive); in test [8], 0.0738% (inactive); in test [9], -0.596% (inactive). Further, the inhibition of aggregation in test [2] was 6.5% (inactive). Also, the nuclei count in test [2] came out at 90.3%; in test [3], 155%. The fluorescence slope in [4] is -0.466 (inactive). Moreover, in test [5], the NADPH fluorescence slope was -1.3e-05 (inactive). Besides, in test [6], the slope is 0.00456 (inactive). Besides, the molecule was called inactive in test [7].

In the case of `COc1ccc(S(=O)(=O)NCCSCc2ccco2)cc1Cl`, the cell count in test [1] was found to be 362. The inhibition in test [1] was 4.4% (inactive); in [3] it was 13.2% (inactive); in [8], 20.4% (inactive); in test [9], 19.9% (inactive). Moreover, in [2], the inhibition of aggregation is 13% (inactive). Besides, the nuclei count in test [2] is 94%; in [3], 108%. Moreover, in test [4], the fluorescence slope was -0.424 (inactive). For the same molecule, the NADPH fluorescence slope in test [5] is -6.4e-06 (inactive). Besides, the slope in [6] was 0.00484 (inactive). The molecule was classed as inactive in test [7].

On to `Cc1nc2cc(NC(=O)N3c4ccccc4CC3C)ccc2o1` (centres undefined), for which, in test [1], the cell count worked out at 574. Further, the inhibition in test [1] is -2.2% (inactive); in [3], -10.4% (inactive); in test [8] it was 1.7% (inactive); in test [9] it was -4% (inactive). In addition, the inhibition of aggregation in test [2] is 7.4% (inactive). The nuclei count in test [2] is 56.2%; in [3], 96.8%. Besides, the fluorescence slope in [4] was -0.394 (inactive). Moreover, the NADPH fluorescence slope in test [5] is -5.4e-05 (inactive). In test [6], the slope is 0.00476 (inactive). In addition, the outcome in test [7] was inactive.

Turning to `CN(CCNC(=O)c1ccc(N2CCCC2=O)cc1)CCc1ccccc1`, in [1], the cell count was 624. Moreover, the inhibition was -24% (inactive) in [1], -79.5% (inactive) in test [3], 6.9% (inactive) in [8] and 10.4% (inactive) in test [9]. Besides, the inhibition of aggregation in [2] was 17.8% (inactive). In addition, the nuclei count in [2] came out at 84.6%; in test [3], 111%. For the same molecule, the fluorescence slope in test [4] was -0.393 (inactive). In addition, in [5], the NADPH fluorescence slope is -2.4e-05 (inactive). For the same molecule, the slope in [6] is 0.00561 (inactive). In addition, the result in test [7] was inactive.

For the molecule `COc1ccc(CCN2C(=O)CC(N3CCN(S(=O)(=O)c4ccccc4)CC3)C2=O)cc1` (centres undefined), the cell count in [1] came to 666. In addition, the inhibition in [1] is 11.3% (inactive); in test [3] it was 69.9% (active); in [8], 11.6% (inactive); in test [9] it was 6.07% (inactive). Also, the inhibition of aggregation in test [2] is 19.5% (inactive). The figures for the nuclei count in test [2] and in test [3] were 106% and 110%, respectively. Besides, the fluorescence slope in test [4] was -0.483 (inactive). Also, in [5], the NADPH fluorescence slope is -8.5e-06 (inactive). Besides, the slope in test [6] is 0.0045 (inactive). The molecule was classed as inactive in test [7].

`N#Cc1c(-c2ccc3c(c2)OCO3)csc1N`: the cell count in test [1] is 584. Further, the inhibition is -4.7% (inactive) in [1], -102% (inactive) in [3], -35.4% (inactive) in test [8] and -84.4% (inactive) in [9]. Also, the inhibition of aggregation in test [2] was 7.8% (inactive). Further, the figures for the nuclei count in test [2] and in test [3] were 94% and 106%, respectively. In addition, the fluorescence slope in test [4] is -0.451 (inactive). Besides, in test [5], the NADPH fluorescence slope was -4.4e-05 (inactive). Besides, in [6], the slope is 0.00604 (inactive). In addition, the outcome in test [7] was inactive.

Take `O=C(CN1CCN(c2ccc(F)cc2)CC1)OCc1ccccc1`: in test [1], the cell count amounted to 662. The inhibition in test [1] is 11.1% (inactive); in test [3], 5.8% (inactive); in test [8], 6.81% (inactive); in test [9] it was 6.58% (inactive). In addition, the inhibition of aggregation in test [2] was -6.3% (inactive). For the same molecule, the results for the nuclei count in test [2] and in test [3] were 102% and 118%, respectively. The fluorescence slope in [4] was -0.356 (inactive). Besides, in test [5], the NADPH fluorescence slope was -6.7e-05 (inactive). The slope in test [6] is 0.00472 (inactive). For the same molecule, in test [7], the result was inactive.

As for `COc1ccc(OC)c(N(CC(=O)Nc2cccnc2)S(=O)(=O)c2ccc(OC)c(OC)c2)c1`, the cell count in [1] is 722. Besides, the inhibition was 7.9% (inactive) in [1], -37.3% (inactive) in [3], 18.6% (inactive) in test [8] and 21.4% (inactive) in test [9]. The inhibition of aggregation in [2] is -6.2% (inactive). Besides, the nuclei count was 97% in test [2] and 94.1% in [3]. Besides, the fluorescence slope in test [4] was -0.456 (inactive). In test [5], the NADPH fluorescence slope was -5.3e-05 (inactive). In addition, the slope in test [6] is 0.00497 (inactive). Further, in [7], the molecule was called inactive.

Turning to `CCCCc1c(O)nc(SCC(=O)Nc2ccc3c(c2)CCC3)[nH]c1=O`, in [1], the cell count came out at 569. For the same molecule, the inhibition was -18.3% (inactive) in [1], -5.9% (inactive) in test [3], 10.6% (inactive) in test [8] and 7.8% (inactive) in [9]. Besides, in test [2], the inhibition of aggregation was -3% (inactive). Moreover, the nuclei count in test [2] stood at 75.8%; in test [3] it was 87.2%. Moreover, the fluorescence slope in test [4] was -0.368 (inactive). In [5], the NADPH fluorescence slope was -6.1e-05 (inactive). The slope in [6] is 0.00495 (inactive). Further, in test [7], the result was inactive.

Take `O=S(=O)(Nn1cnnc1)c1ccccc1Cl`: the cell count in test [1] was 647. In addition, the inhibition in test [1] was 4.3% (inactive); in test [3], 45.5% (inactive); in test [8], -7.35% (inactive); in [9], -10.4% (inactive). Moreover, in test [2], the inhibition of aggregation was -12.3% (inactive). In addition, the values for the nuclei count in [2] and in test [3] were 99% and 81.7%, respectively. In addition, the fluorescence slope in [4] was -0.402 (inactive). In test [5], the NADPH fluorescence slope was -8.6e-06 (inactive). For the same molecule, the slope in test [6] was 0.00434 (inactive). In addition, the molecule was called inactive in test [7].

Take `CCCC(=O)Nc1ccc(C(=O)O)cc1NC(=O)CCC`: the cell count in test [1] amounted to 442. For the same molecule, the inhibition in test [1] is -4.3% (inactive); in [3], 39.4% (inactive); in test [8], 12.9% (inactive); in test [9], 15.5% (inactive). Moreover, the inhibition of aggregation in test [2] is -9.3% (inactive). The nuclei count in test [2] turned out to be 104%; in test [3], 89.9%. Further, the fluorescence slope in test [4] was -0.441 (inactive). The NADPH fluorescence slope in [5] was -5e-05 (inactive). Also, the slope in test [6] is 0.00422 (inactive). The molecule was called inactive in test [7].

`O=C(CSc1ccc(-c2ccccc2)nn1)N1CCOCC1`: in test [1], the cell count was 664. The inhibition in test [1] is -5.6% (inactive); in test [3], 57.9% (active); in test [8] it was 5.28% (inactive); in test [9], -10.6% (inactive). Besides, the inhibition of aggregation in test [2] is -24% (inactive). The nuclei count turned out to be 118% in test [2] and 132% in test [3]. Further, the fluorescence slope in test [4] is -0.452 (inactive). For the same molecule, the NADPH fluorescence slope in test [5] is -4.4e-05 (inactive). The slope in [6] was 0.00495 (inactive). For the same molecule, the outcome in test [7] was inactive.
